Source: ChEMBL document CHEMBL1152928, “Ingol and ingenol diterpenes from the aerial parts of Euphorbia royleana and their antiangiogenic activities” (J Nat Prod, 2009)

How the values were obtained:
[1] = Antiangiogenic activity in zebrafish embryo assessed as inhibition of intersegmental vessel growth at 10 ug/mL after 24 hours by alkaline phosphatase staining relative to control; assay type: functional, Danio rerio
Procedure, shortened: (§1)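 Embryos at 24 hpf randomly distributed into wells and exposed 24 h. Intersegmental vessels visualized by GFP labeling plus endogenous alkaline phosphatase staining. Activity derived from inhibition ratio of angiogenesis versus 0.1% DMSO vehicle control. PTK787 positive control.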

[2] = Antiangiogenic activity in zebrafish embryo assessed as inhibition of intersegmental vessels growth after 24 hours by alkaline phosphatase staining; assay type: functional, tissue-based, Danio rerio; procedure, shortened: as §1
[3] = Antiangiogenic activity in zebrafish embryo assessed as inhibition of intersegmental vessel growth at 3 ug/mL after 24 hours by alkaline phosphatase staining relative to control; assay type: functional, Danio rerio; procedure, shortened: as §1
[4] = Antiangiogenic activity in zebrafish embryo assessed as inhibition of intersegmental vessel growth at 1 ug/mL after 24 hours by alkaline phosphatase staining relative to control; assay type: functional, Danio rerio; procedure, shortened: as §1
[5] = Antiangiogenic activity in zebrafish embryo assessed as inhibition of intersegmental vessel growth at 5 ug/mL after 24 hours by alkaline phosphatase staining relative to PTK787; assay type: functional, Danio rerio
[6] = Antiangiogenic activity in zebrafish embryo assessed as inhibition of intersegmental vessel growth at 0.1 ug/mL after 24 hours by alkaline phosphatase staining relative to control; assay type: functional, Danio rerio; procedure, shortened: as §1

Row | SMILES | inhibition (INH) [1] [%] | IC50 [2] [µg/mL] | inhibition (INH) [3] [%] | inhibition (INH) [4] [%] | inhibition (INH) [5] [%] | inhibition (INH) [6] [%]
1 | C/C=C(\C)C(=O)O[C@H]1[C@@H](C)C[C@@]23O[C@@]12/C=C(\C)[C@@H](O)[C@@H](OC(=O)c1ccccc1)[C@H]1[C@@H]([C@H](OC(C)=O)[C@@H](C)C3=O)C1(C)C | 4.7 | > 5 | 3.6 | 4.7 | – | –
2 | CC(=O)O[C@H]1[C@H]2[C@@H]([C@H](OC(C)=O)[C@@H](C)C(=O)[C@@]34C[C@H](C)[C@H](OC(C)=O)[C@]3(/C=C(\C)[C@H]1OC(=O)c1ccccc1)O4)C2(C)C | – | > 5 | – | – | – | –
3 | C/C=C(\C)C(=O)O[C@H]1[C@H]2[C@@H]([C@H](OC(C)=O)[C@@H](C)C(=O)[C@@]34C[C@H](C)[C@H](OC(=O)/C(C)=C/C)[C@]3(/C=C(\C)[C@H]1OC(=O)c1ccccc1)O4)C2(C)C | 12.2 | > 5 | 4.7 | – | 1.1 | –
4 | C/C=C(\C)C(=O)O[C@H]1[C@H]2[C@@H]([C@H](OC(C)=O)[C@@H](C)C(=O)[C@@]34C[C@@H](C)[C@H](OC(=O)c5ccccc5)[C@]3(/C=C(\C)[C@H]1O)O4)C2(C)C | 0 | > 5 | 1.1 | 5.4 | – | –
5 | C/C=C(\C)C(=O)O[C@H]1[C@H]2[C@@H]([C@H](OC(C)=O)[C@@H](C)C(=O)[C@@]34C[C@H](C)[C@H](OC(=O)c5ccccc5)[C@]3(/C=C(\C)[C@H]1O)O4)C2(C)C | 3.2 | > 5 | 5.4 | – | 0 | –
6 | CC(=O)O[C@H]1[C@@H]2[C@H]([C@H](OC(=O)c3ccccc3)[C@H](O)/C(C)=C/[C@@]34O[C@@]3(C[C@@H](C)[C@@H]4OC(=O)c3ccccc3)C(=O)[C@@H]1C)C2(C)C | 3.6 | > 5 | 1.8 | 1.1 | – | –
7 | CC(=O)O[C@H]1[C@@H]2[C@H]([C@H](OC(=O)c3ccccc3)[C@H](O)/C(C)=C/[C@@]34O[C@@]3(C[C@H](C)[C@@H]4OC(=O)c3ccccc3)C(=O)[C@@H]1C)C2(C)C | 0 | > 5 | 2.1 | 0 | – | –
8 | CC(=O)O[C@H]1[C@H]2[C@@H]([C@H](OC(C)=O)[C@@H](C)C(=O)[C@@]34C[C@H](C)[C@H](OC(=O)c5ccccc5)[C@]3(/C=C(\C)[C@H]1OC(=O)c1ccccc1)O4)C2(C)C | 1.8 | > 5 | 1.8 | 1.8 | – | –
9 | C/C=C(\C)C(=O)O[C@H]1[C@H]2[C@@H]([C@H](OC(C)=O)[C@@H](C)C(=O)[C@@]34C[C@H](C)[C@H](OC(=O)/C(C)=C/C)[C@]3(/C=C(\C)[C@H]1O)O4)C2(C)C | 4.7 | > 5 | 3.6 | 2.9 | – | –
10 | C/C=C(\C)C(=O)O[C@@H]1/C(C)=C/[C@@]23O[C@@]2(C[C@H](C)[C@@H]3OC(=O)/C(C)=C/C)C(=O)[C@H](C)[C@@H](OC(C)=O)[C@@H]2[C@H]([C@@H]1OC(C)=O)C2(C)C | 5 | > 5 | 5.8 | – | 5.8 | –
11 | Clc1ccc(Nc2nnc(Cc3ccncc3)c3ccccc23)cc1.O=C(O)CCC(=O)O | 100 | 0.15 | – | 95.5 | – | 34.6
